*1 amine or outer side, *2 acyl side, *3 side chain or, on linkers, in order; H or OH if unused. Where a SMILES comes first, the peptide text is derived from it. [ ]: non-standard residue; d: D form. The star is where a group is joined. Doxorubicin(3'-N) = COc1cccc2c1C(=O)c1c(O)c3c(c(O)c1C2=O)C[C@@](O)(C(=O)CO)C[C@@H]3O[C@H]1C[C@H](N*)[C@H](O)[C@H](C)O1; X1 = COc1cccc2c1C(=O)c1c(O)c3c(c(O)c1C2=O)C[C@@](O)(C(=O)CO)C[C@@H]3OC1CC(N*)C(O)C(C)O1; Glutaryl = O=C(CCCC(=O)[*:2])[*:1]; Hyp = O=C(O)[C@@H]1C[C@@H](O)CN1; Chg = N[C@H](C(=O)O)C1CCCCC1 Bounds are passed on as bounds.

One series relates to PSA. The experiment in a line: Time required for PSA to hydrolyze 50% (t1/2). In kind it is ADME. The note with it: PSA (enzyme).
In another series the test system is DuPro. Description: Concentration required to kill 50% of tumor cells in PSA nonproducing DuPRO human prostate cancer cell line. It is filed as functional, cell-based.
For series [1], the system named is LNCaP. The experiment in a line: Concentration required to kill 50% of tumor cells in PSA producing LNCaP human prostate cancer cell line. It is filed as functional, cell-based.
Series [2] deals with LNCaP. The experiment in a line: Percentage PSA reduction relative to vehicle control following intraperitoneal injection of conjugate dose for 5 consecutive days to nude mice bearing LNCaP tumor xenografts. In kind it is functional, Homo sapiens.
Series [3] concerns Mus musculus. Description: Maximum nonlethal drug dose which could be administered (ip) to non tumor bearing nude mice for 5 consecutive days. In kind it is functional.
The subject of series [4] is Mus musculus. Description: Percentage weight reduction relative to vehicle control following intraperitoneal (ip) injection of conjugate dose for 5 consecutive days to nude mice bearing LNCaP tumor xenografts (2.8 umol/kg dose). It is filed as functional.
Series [5] relates to Mus musculus. The experiment in a line: Percentage weight reduction relative to vehicle control following intraperitoneal (ip) injection of conjugate dose for 5 consecutive days to nude mice bearing LNCaP tumor xenografts(36.6 umol/kg dose). It is filed as functional. The method, boiled down:
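Nude mice carrying xenografts of PSA-secreting human prostate LNCaP cells received the conjugate intraperitoneally once daily for 5 consecutive days. Circulating PSA and tumor weight were each expressed as percent reduction against vehicle-treated controls.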

For the compound `COc1cccc2c1C(=O)c1c(O)c3c(c(O)c1C2=O)C[C@@](O)(C(=O)CO)C[C@@H]3O[C@H]1C[C@H](NC(=O)[C@H](CC(C)C)NC(=O)[C@H](CO)NC(=O)[C@H](CO)NC(=O)[C@H](CO)NC(=O)[C@H](CCC(N)=O)NC(=O)[C@H](Cc2ccc(O)cc2)NC(=O)[C@H](CO)NC(=O)[C@H](C)NC(=O)[C@H](CCCCN)NC(=O)[C@H](CC(N)=O)NC(=O)[C@H](C)NC(C)=O)[C@H](O)[C@H](C)O1` (Ac-ANKASYQSSSL-{Doxorubicin(3'-N)}), the half-life (in general, the time needed for the level to fall by half in the phase considered) with PSA is 30 min. Further, the EC50 – broadly, the concentration at which the effect is half-maximal – was determined as 117 µM in the series with DuPro and 7 µM in the series on LNCaP [1].
Taken in the same sequence, the figures for `COc1cccc2c1C(=O)c1c(O)c3c(c(O)c1C2=O)C[C@@](O)(C(=O)CO)C[C@@H]3OC1CC(NC(=O)[C@H](CC(C)C)NC(=O)[C@H](CO)NC(=O)[C@H](CCC(N)=O)NC(=O)[C@@H](NC(=O)[C@H](CO)NC(=O)[C@H](C)NC(=O)[C@@H]2CCCN2C(C)=O)C2CCCCC2)C(O)C(C)O1` (some centres undefined) (Ac-PAS[Chg]QSL-X1) were 45 min, > 100 µM and 7.4 µM.
On to Ac-ANKISYQSAKTE-NH2, for which the half-life in the series on PSA was 125 min.
Regarding `COc1cccc2c1C(=O)c1c(O)c3c(c(O)c1C2=O)C[C@@](O)(C(=O)CO)C[C@@H]3O[C@H]1C[C@H](NC(=O)[C@H](C)NC(=O)[C@H](C)NC(=O)[C@H](C)NC(C)=O)[C@H](O)[C@H](C)O1`, the EC50 with DuPro and in the series on LNCaP [1] was > 100 µM throughout.
In the case of `COc1cccc2c1C(=O)c1c(O)c3c(c(O)c1C2=O)C[C@@](O)(C(=O)CO)C[C@@H]3OC1CC(NC(=O)[C@H](CC(C)C)NC(=O)[C@H](CO)NC(=O)[C@H](CCC(N)=O)NC(=O)[C@@H](NC(=O)[C@H](CO)NC(=O)[C@H](C)NC(=O)[C@H](CCCCN)NC(C)=O)C2CCCCC2)C(O)C(C)O1` (some centres undefined) (Ac-KAS[Chg]QSL-X1), the EC50 with DuPro is > 100 µM; in the series with LNCaP [1] it was 4.5 µM.
On to `COc1cccc2c1C(=O)c1c(O)c3c(c(O)c1C2=O)C[C@@](O)(C(=O)CO)C[C@@H]3O[C@H]1C[C@H](N)[C@H](O)[C@H](C)O1` [DOXORUBICIN], for which the Reduction with LNCaP [2] is recorded as 16%; in the series with Mus musculus [4], 6%. The MTD with Mus musculus [3] turned out to be 2.8 µM/kg. The figures for the EC50 in the series on DuPro and in the series with LNCaP [1] were 1.8 µM and 0.7 µM, respectively.
H-SQKANKISYQSSSTEERRLHYGENG-OH yielded a half-life with PSA of 25 min.
Regarding `COc1cccc2c1C(=O)c1c(O)c3c(c(O)c1C2=O)C[C@@](O)(C(=O)CO)C[C@@H]3O[C@H]1C[C@H](NC(=O)[C@H](CC(C)C)NC(=O)[C@H](CO)NC(=O)[C@H](CCC(N)=O)NC(=O)[C@@H](NC(=O)[C@H](CO)NC(=O)[C@H](C)NC(=O)[C@@H]2C[C@@H](O)CN2C(=O)CCCC(=O)O)C2CCCCC2)[C@H](O)[C@H](C)O1` (Glutaryl-[Hyp]AS[Chg]QSL-{Doxorubicin(3'-N)}), the half-life with PSA was 30 min. Also, the EC50 was > 100 µM in the series with DuPro and 5 µM in the series on LNCaP [1].
Consider `COc1cccc2c1C(=O)c1c(O)c3c(c(O)c1C2=O)C[C@@](O)(C(=O)CO)C[C@@H]3O[C@H]1C[C@H](NC(=O)[C@H](CC(C)C)NC(=O)[C@H](CO)NC(=O)[C@H](CO)NC(=O)[C@H](CCC(N)=O)NC(=O)[C@H](Cc2ccc(O)cc2)NC(=O)[C@H](CO)NC(=O)[C@H](C)NC(=O)[C@H](CCCCN)NC(=O)[C@H](CC(N)=O)NC(=O)[C@H](C)NC(C)=O)[C@H](O)[C@H](C)O1` (Ac-ANKASYQSSL-{Doxorubicin(3'-N)}) [listing 1 of 2 here], for which the Reduction in the series on LNCaP [2] is reported as 87%; with Mus musculus [5], 81%. Further, the MTD in the series with Mus musculus [3] is >36.6 µM/kg.
Consider Ac-ANKISYQSSKTE-NH2, for which, in the series on PSA, the half-life stood at 110 min.
Same read-out and setting: to Ac-ANKISYQSASTE-NH2 belongs 145 min; to Ac-ANKASYQSASTE-NH2, 50 min.
In the case of `COc1cccc2c1C(=O)c1c(O)c3c(c(O)c1C2=O)C[C@@](O)(C(=O)CO)C[C@@H]3O[C@H]1C[C@H](NC(=O)[C@H](CC(C)C)NC(=O)[C@H](CO)NC(=O)[C@H](CO)NC(=O)[C@H](CCC(N)=O)NC(=O)[C@H](Cc2ccc(O)cc2)NC(=O)[C@H](CO)NC(=O)[C@H](C)NC(=O)[C@H](CCCCN)NC(=O)[C@H](CC(N)=O)NC(=O)[C@H](C)NC(C)=O)[C@H](O)[C@H](C)O1` (Ac-ANKASYQSSL-{Doxorubicin(3'-N)}) [listing 2 of 2 here], the figures for the EC50 in the series on DuPro and in the series on LNCaP [1] were > 100 µM and 6.3 µM, respectively.
As to H-SYQSSSTE-OH, the half-life with PSA is > 180 min.
